Measured values reported in ChEMBL document CHEMBL5252546, “Salutaxel, a Conjugate of Docetaxel and a Muramyl Dipeptide (MDP) Analogue, Acts as Multifunctional Prodrug That Inhibits Tumor Growth and Metastasis” (J Med Chem, 2018).
The source made the active and inactive calls. No cut-off for these calls is given here.

Tests used:
[1] = Stability in dog plasma assessed as compound remaining at 1 uM incubated for 6 hrs; assay type: ADME, cell-free, Canis lupus familiaris
[2] = AUC (0-t) in female Beagle dog at 4 mg/kg,iv measured upto 24 hrs; assay type: ADME, organism-based, Canis lupus familiaris; design: dose 4 mg/kg, time < 24 hrs, route iv; details: in vivo
In short: (§1)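 Single iv dose: rats 2, 4 or 8 mg/kg by intravenous injection; Beagle dogs 1, 2 or 4 mg/kg by intravenous infusion. Plasma concentration–time data were analysed by sex and pooled. Reported parameters: Cmax, Tmax, AUC0−t, AUC0−∞, MRT0−∞, t1/2, CL, Vss, given as mean ± SD.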

[3] = Drug metabolism in human hepatocytes assessed as docetaxel metabolite formation at 20 uM incubated for 180 mins; assay type: ADME, cell-based, Hepatocyte; details: 3 h
4T1 [4] = assay: Antitumor activity against mouse 4T1 cells implanted in BALB/c mouse assessed as decrease in serum IL-6 level at 5 mg/kg,iv administrated once per week for 4 weeks by ELISA; assay type: functional, organism-based
In short: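 4T1 fat-pad model in BALB/c mice, iv 5–20 mg/kg once weekly for 4 weeks, with vehicle and naive groups; serum MMP9, TIMP-1, IL-6 and S100A9 measured by mouse ELISA kits.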

[5] = Acute toxicity in Beagle dog assessed as lethal dose at iv administration; assay type: organism-based, Canis lupus familiaris; details: in vivo
In short: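 Acute toxicity after a single intravenous administration. […] In dogs, an approximate lethal dose range was determined.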

[6] = Tmax in Beagle dog at 4 mg/kg,iv measured upto 24 hrs; assay type: ADME, organism-based, Canis lupus familiaris; details: in vivo
4T1 [7] = assay: Antitumor activity against mouse 4T1 cells xenografted with BALB/c mouse assessed as inhibition of tumor growth at 20 mg/kg,iv administrated once per week for 4 weeks; assay type: functional; details: 4T1, 672 h
In short: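 4T1 cells injected into the mammary fat pad of BALB/c mice; iv saline vehicle or 5, 10 or 20 mg/kg once weekly for 4 weeks; body weight, tumour volume, tumour weight, lung metastatic nodule count and metastasis score recorded; n = 10, mean ± SEM, ANOVA and Student's t test.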

[8] = Stability in mouse hepatocyte assessed as compound remaining at 3 uM incubated upto 120 mins; assay type: ADME, cell-based; details: hepatocytes, 2 h
Cytochrome P450 3A4 = Cytochrome P450 3A4 (Homo sapiens, UniProt P08684); assay: Inhibition of CYP3A4 in human liver microsomes using probe substrate at 0.1 to 100 uM in presence of NADPH; assay type: ADME, Microsome; details: dose 0.1-100 µM
Sequence of Cytochrome P450 3A4 (P08684 whole entry): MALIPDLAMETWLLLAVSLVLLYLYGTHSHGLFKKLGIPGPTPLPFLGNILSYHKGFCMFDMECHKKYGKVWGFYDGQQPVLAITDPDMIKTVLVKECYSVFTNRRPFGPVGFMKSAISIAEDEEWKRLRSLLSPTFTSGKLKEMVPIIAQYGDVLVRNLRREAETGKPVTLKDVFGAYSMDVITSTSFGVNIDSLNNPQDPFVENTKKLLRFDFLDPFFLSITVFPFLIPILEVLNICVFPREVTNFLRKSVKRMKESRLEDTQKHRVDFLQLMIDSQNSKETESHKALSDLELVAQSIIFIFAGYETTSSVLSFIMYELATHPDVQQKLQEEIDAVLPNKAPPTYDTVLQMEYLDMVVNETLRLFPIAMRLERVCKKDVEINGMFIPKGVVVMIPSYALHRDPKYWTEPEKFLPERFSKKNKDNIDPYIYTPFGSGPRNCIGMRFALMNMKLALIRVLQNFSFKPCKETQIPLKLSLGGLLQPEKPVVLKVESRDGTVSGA

[9] = AUC (0-infinity) in female rat at 2 mg/kg,iv measured upto 24 hrs; assay type: ADME, organism-based; design: time < 24 hrs, dose 2 mg/kg, route iv; details: in vivo; in short: as §1
NCI-H1975 = assay: Antitumor activity against human NCI-H1975 cells xenografted with BALB/c mouse assessed as inhibition of tumor growth at 10 mg/kg,iv administrated once per week for 3 weeks; assay type: functional, organism-based
In short: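 BALB/c nu/nu mice given subcutaneous human tumour cells in the right flank; dosing began at about 100–120 mm3 mean volume; iv once weekly for 3 weeks, with equimolar parent drug as positive control; tumour volume and weight measured; n = 8, mean ± SEM, ANOVA and Student's t test.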

[10] = Toxicity in BALB/c mouse xenografted with mouse 4T1 cells assessed as decrease in body weight at 10 mg/kg,iv administrated with doxorubicin combination once per week for 4 weeks; assay type: organism-based; details: in vivo, 672 h
[11] = Cmax in mouse plasma implanted with mouse 4T1 cells at 10 mg/kg,iv measured upto 72 hrs; assay type: ADME, organism-based; design: dose 10 mg/kg, time < 72 hrs, route iv
In short: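 BALB/c mice carried 4T1 cells implanted in the mammary fat pad and received a single iv dose of 10 mg/kg. Parent drug and released docetaxel were assayed in plasma and tumor tissue up to 72 h. Parameters came from noncompartmental analysis, n = 6, mean ± SD.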

[12] = AUC (0-t) in male rat at 4 mg/kg,iv measured upto 24 hrs; assay type: ADME, organism-based; design: time < 24 hrs, dose 4 mg/kg, route iv; details: in vivo; in short: as §1
[13] = AUC (0-infinity) in female Beagle dog at 4 mg/kg,iv measured upto 24 hrs; assay type: ADME, organism-based, Canis lupus familiaris; design: dose 4 mg/kg, time < 24 hrs, route iv; details: in vivo; in short: as §1
4T1 [14] = assay: Antitumor activity against mouse 4T1 cells implanted in BALB/c mouse assessed as decrease in S100A9 mRNA expression in lung at 20 mg/kg,iv administrated qd for 2 days by qRT-PCR analysis; assay type: functional, organism-based; details: time 2.0 day
In short: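 Day 19 after 4T1 implantation, mice randomised into five groups; iv vehicle or 20 mg/kg plus ip C12-iE-DAP (50 μg/mouse) and MDP (100 μg/mouse) once daily for 2 days; killed after 48 h; lung mRNA for MMP8, MMP9, PROK2, S100A8, S100A9 and IL-1β by qPCR; mean ± SEM.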

SF-295 = assay: Antiproliferative activity against human SF-295 cells assessed inhibition of cell growth incubated for 72 hrs by SRB assay; assay type: functional, cell-based; details: SF-295, 72 h
4T1 [15] = assay: Antitumor activity against mouse 4T1 cells implanted in BALB/c mouse assessed as decrease in spleen MMP2 expression level at 5 to 20 mg/kg,iv administrated once per week for 4 weeks by western blot assay; assay type: functional, organism-based; details: dose 5-20 mg/kg
In short: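 4T1 fat-pad model in BALB/c mice, iv once weekly for 4 weeks; MMP9, MMP2 and NOD1 in spleen, lung and tumour by western blot, β-actin loading control; bands averaged over five mice per group, representative of two independent experiments.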

[16] = Toxicity in Beagle dog assessed as facial swelling at 3 to 18 mg/kg,iv measured upto 24 hrs; assay type: organism-based, Canis lupus familiaris; details: in vivo, dose 3-18 mg/kg
[17] = Toxicity in BALB/c mouse xenografted with human HCT-116 cells assessed as side effects at 10 mg/kg,iv administrated once per week for 3 weeks; assay type: organism-based; details: in vivo, 504 h
[18] = AUC (0-infinity) in Beagle dog at 1 mg/kg,iv measured upto 24 hrs; assay type: ADME, organism-based, Canis lupus familiaris; design: dose 1 mg/kg, time < 24 hrs, route iv; details: in vivo; in short: as §1
4T1 [19] = assay: Antitumor activity against mouse 4T1 cells implanted in BALB/c mouse assessed as decrease in lung MMP2 expression level at 5.7 mg/kg,iv administrated once per week for 4 weeks in presence of MDA-205 by western blot assay; assay type: functional, organism-based
In short: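 4T1 cells injected into mammary fat pads of BALB/c mice. Saline vehicle or test article given iv once weekly for 4 weeks. Spleen, lung and tumor lysates immunoblotted for MMP2/MMP9 with β-actin as loading control. Bands averaged over five mice per group, representative of two independent experiments.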

[20] = Toxicity in BALB/c mouse xenografted with mouse 4T1 cells assessed as decrease in body weight at 5.7 mg/kg,iv administrated with doxorubicin combination once per week for 4 weeks; assay type: organism-based; details: in vivo, 672 h
In short: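 4T1 mammary fat-pad model in BALB/c mice. Doxorubicin (4 mg/kg) was given alone or co-administered with the conjugate or its parent taxane, with iv saline vehicle. Readouts were body weight, tumour volume, tumour weight, lung metastatic nodules and lung metastasis score. Mean ± SEM, n = 10; ANOVA and Student's t test.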

4T1 [21] = assay: Antitumor activity against mouse 4T1 cells implanted in BALB/c mouse assessed as decrease in serum IL-6 level at 5.7 mg/kg,iv administrated once per week for 4 weeks by ELISA; assay type: functional, organism-based
4T1 [22] = assay: Antitumor activity against mouse 4T1 cells implanted in BALB/c mouse assessed as decrease in lung metastasis at 5.7 mg/kg,iv administrated once per week for 4 weeks by H and E staining based assay; assay type: functional, organism-based
In short: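 BALB/c mice bearing orthotopic mammary fat pad 4T1 tumors, dosed iv weekly for 4 weeks with saline vehicle as control. Lung sections stained with hematoxylin and eosin and examined by light microscopy at 40× for metastasis, inflammatory infiltration and alveolar wall thickening.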

SMILES: CC(=O)O[C@@]12CO[C@@H]1C[C@H](O)[C@@]1(C)C(=O)[C@H](O)C3=C(C)[C@@H](OC(=O)[C@H](OC(=O)CCC(=O)NCCCC[C@H](NC(=O)CC[C@@H](NC(=O)[C@H](C)NC(=O)/C=C/c4ccc(F)cc4Cl)C(N)=O)C(=O)O)[C@@H](NC(=O)OC(C)(C)C)c4ccccc4)C[C@@](O)([C@@H](OC(=O)c4ccccc4)[C@H]21)C3(C)C
- Stability [1]: Stable
- AUC(0-t) at 24 h [2]: 20300 ng·h/mL
- Drug metabolism [3]: Metabolite_Detected
- Activity (4T1 [4]): Active
- LD [5]: 33 mg/kg
- Tmax [6]: 30 min
- inhibition in vivo at 20 mg/kg (4T1 [7]): 57.2%
- Stability [8]: Stable
- inhibition (INH) (Cytochrome P450 3A4): Not Active
- AUC(0-inf) [9]: 4330 ng·h/mL
- inhibition (NCI-H1975): Active
- Activity [10]: Toxic
- Cmax [11]: 14.7 µM
- AUC(0-t) at 24 h [12]: 20700 ng·h/mL
- AUC(0-inf) [13]: 20300 ng·h/mL
- Activity (4T1 [14]): Active
- IC50 (SF-295): 16.3 nM
- Activity (4T1 [15]): inactive
- Activity [16]: Toxic
- Activity [17]: Non-Toxic
- AUC(0-inf) [18]: 1640 ng·h/mL

SMILES: CC(=O)O[C@@]12CO[C@@H]1C[C@H](O)[C@@]1(C)C(=O)[C@H](O)C3=C(C)[C@@H](OC(=O)[C@H](O)[C@@H](NC(=O)OC(C)(C)C)c4ccccc4)C[C@@](O)([C@@H](OC(=O)c4ccccc4)[C@H]21)C3(C)C [DOCETAXEL ANHYDROUS]
- Activity (4T1 [19]): inactive
- Activity [20]: Toxic
- Activity (4T1 [21]): Active
- Activity (4T1 [22]): Active
